Source: PubChem
An excerpt weighted towards active compounds, which were near 1.3% of everything screened.
TMEM16A act – activators or potentiators of mouse TMEM16A chloride channel; Q8BHY3; HEK293 TMEM16A/YFP-H148Q/I152L, iodide quench fluorescence; active compounds read low; B-score at 10 µM; hit rate 0.3% among 340,000; AID 623877;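 active = fluorescence-ratio B-score plate-corrected deviation score at least 3 library SD below zero, with starting fluorescence score within 5 deviations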;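 also: channel opened by trigger with iodide after compound preincubation; score built on the fluorescence ratio of max minus min over baseline; more negative score means more quench and so TMEM16A activation or potentiation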
MT1-MMP act inh – inhibitors of human MT1-MMP activation. P50281. HT1080 RFP-PRO-GFP cells, GFP/RFP ratio fluorescence, overnight; percent of plate control window, DMSO zero. GFP/RFP ratio change, % at 20 µM. hit rate 0.061% among 360,000. AID 651647;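 active = GFP/RFP ratio change of at least 30% with cell ATP level not reduced by more than half and red fluorescence within 50% of control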
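system = RFP-PRO-GFP reporter HT1080 cells | dosing = 20 µM single dose, 1% DMSO | timing = overnight cell settling, then overnight compound exposure, 37 °C, 5% CO2 | read-out basis = GFP/RFP fluorescence ratio | controls = DMSO and RFP-L50D-GFP cell wells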
TMEM16A inh – inhibitors of mouse TMEM16A calcium-activated chloride channel | Q8BHY3 | HEK293 TMEM16A/YFP iodide influx fluorescence, ionomycin | normalized B-score (activity score, 25-100; higher = stronger inhibition) at 10 µM | hit rate 1.2% among 310,000 | AID 588511;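 active = ratio plate-corrected score three or more library SD toward inhibition, starting fluorescence score within five deviations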;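 also: score derived from kinetic fluorescence span divided by baseline fluorescence per well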
DAGLB inh – diacylglycerol lipase beta (human) inhibition; HEK293T DAGLB membrane lysate, EnzChek fluorogenic substrate; Q8NCG7; hit rate 0.059% among 340,000; inhibition, % at 5.17 µM; AID 504411; in the data active = inhibition above about 34%;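 also: 0% = enzyme with vehicle and 100% = wells lacking enzyme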
Active calls of the source: *; i = inactive; / = no result given.

SMILES | TMEM16A act | MT1-MMP act inh | TMEM16A inh | DAGLB inh
CC(C)C(NC(=O)c1ccc(C(C)(C)C)cc1)C(=O)N1CCC(C(N)=O)CC1 (stereo not given) | i | -1.1 | / | -0.4
Cc1c(N=Cc2cccnc2)c(=O)n(-c2ccccc2)n1C | i | 0.2 | i | -2.0
CC1=NN(c2ccc(C(=O)O)cc2)C(=O)/C1=C/c1ccc(-c2ccccc2F)o1 | i | 3.4 | 100* | -2.1
Cc1ccc(CC(=O)Nc2ccncc2)cc1 | i | 1.9 | i | -2.0
Cn1c(=O)c2c(ncn2CC(=O)Nc2nc(-c3ccccc3Cl)cs2)n(C)c1=O | -10.2* | 2.2 | i | 1.5
O=C(/C=C/c1ccc(Cl)cc1Cl)NCCSc1ccccc1 | i | 3.9 | 25* | -17.3
Cc1ccc2c(c1)CCCN2S(=O)(=O)c1cccc(C(=O)Nc2ccccc2C(=O)O)c1 | i | 6.3 | 100* | 11.0
CC1(C(=O)NCc2ccco2)Cc2c(-c3cccc(C(N)=O)c3)ccnc2O1 (stereo not given) | / | 6.0 | / | /
C#CCOCCOCCOCCNc1nc(N2CCN(C(=O)CCCCCCCCCCNC(=O)[C@H]([C@@H](C)CC)n3cc(CCCCCN)nn3)CC2)nc(N2CCN(C(=O)CCCCCCCCCCNC(=O)[C@@H]([C@H](C)O)n3cc(C)nn3)CC2)n1 | -11.7* | 16.8 | i | -2.9
CCN=c1scc(-c2ccc3c(c2)NC(=O)CO3)n1N=C1CCCC1 | i | -0.5 | 100* | 0.9
COc1ccc2ccccc2c1-c1sc(Nc2ccccc2)n[n+]1-c1ccc(F)cc1 | i | -6.2 | 100* | 9.1
Cc1ccc2cccc(CC(=O)NN)c2c1 | / | 0.9 | / | 1.6
COc1ccc2sc(N(CCN(C)C)C(=O)c3cc(Cl)sc3Cl)nc2c1 | -5.87* | -0.1 | i | -1.2
O=C(Nc1ccccc1)SC1CCCCC1 | i | 0.8 | / | -3.8
CCOC(=O)[C@@H](C)N(Cc1ccc(OC)cc1)S(=O)(=O)N(Cc1ccccc1)[C@H](C(=O)OC)C(C)C | i | -13.3 | / | -17.4
CSCCC(C(=O)Nc1c(C)cccc1C)n1c(-c2cc(C)cs2)nc2ccccc21 (stereo not given) | / | -2.6 | / | /
O=C(CNCc1ccc(Cl)cc1)Nc1cc(S(=O)(=O)N2CCCC2)ccc1Cl | i | -5.3 | / | -4.5
O=C(Nc1ccc2oc(-c3ccncc3)nc2c1)c1ccc2c(c1)OCCO2 | i | -2.2 | i | -1.1
O=C(Nc1ccc([N+](=O)[O-])cc1Cl)c1cc(Cl)ccc1O | i | -5.1 | 100* | 2.8
CN1CCN(C2=CC3=CC(=C(C#N)C#N)CCC3CC2)CC1 (stereo not given) | -40.8* | -114.4 | / | -421.9
CCCc1cc(C(=O)Nc2ccc(C(=O)c3ccc(F)cc3)cc2)n(C)n1 | i | 1.7 | 100* | -3.7
COc1ccccc1N1CCN(C(=O)c2oc3cc(C)cc(C)c3c2C)CC1 | i | -3.6 | 25* | 12.1
CCOc1cc(C2C(C#N)=C(N)OC3=C2C(=O)CC(C)(C)C3)cc([N+](=O)[O-])c1O (stereo not given) | i | 1.8 | i | 3.6
O=C(/C=C/c1ccc(Cl)cc1)NCCSc1ccccc1 | i | 0.5 | i | -6.8
C=CCN=C(NC#N)SCC(=O)c1cccc(OC)c1 | i | -4.4 | 25* | -0.4
SMILES | TMEM16A act | MT1-MMP act inh | TMEM16A inh | DAGLB inh
Cc1cccc(OCCSCc2nc3ccccc3[nH]2)c1 | i | -0.6 | i | -5.0
O=[N+]([O-])c1cc(S(=O)(=O)C(F)(F)F)ccc1Sc1nc2ccccc2[nH]1 | i | -6.5 | i | -7.1
Cc1ccc(OC/C(O)=C(\C#N)c2nc3ccccc3s2)cc1 | i | 1.1 | 100* | 5.8
O=C(NCc1ccccc1)C(C1CC1)n1c(=O)c(-c2cc3ccccc3[nH]2)nc2ccccc21 (stereo not given) | / | -3.0 | / | /
Clc1ccc2c(c1)C(N1CCNCC1)Cc1ccccc1S2 (stereo not given) | i | -53.4 | 25* | 2.0
O=C(/C=C/c1ccc(Cl)cc1Cl)NCCSCc1ccccc1 | i | 2.5 | 100* | -17.0
CCN(CC)CCNC(=O)c1ccc(NC(=O)c2cn(-c3ccccc3)nc2-c2cccs2)cc1 | i | -1.5 | 25* | 4.8
CCOc1ccccc1NC(=O)COC(=O)c1cnc(C)cn1 | i | -0.8 | / | -2.0
O=S(=O)(c1cccc2cnccc12)N1CCNCC1 | -11.7* | -13.6 | i | 0.1
COc1cc2ccccc2cc1C(=O)N(CCN(C)C)c1nc2c(F)cc(F)cc2s1 | i | -5.6 | 25* | -5.7
COc1ccccc1-c1ccc(SCc2ccccc2)nn1 | i | 3.0 | i | -6.6
Cc1cc(N2CCN(C(C(=O)NC3CCCC3)c3ccco3)CC2)c2ccccc2n1 (stereo not given) | / | 0.5 | / | /
